Screening results (PubChem BioAssay)
The list is not random: actives were taken first. Their share in the collection is about 1.8%.
NPY2 pot ag = human NPY-Y2 potentiation or agonism, primary screen. P49146. cells expressing NPY-Y2, potentiator/agonist read-out. activation, % at 3.6 µM. 0.45% of 220,000 active. AID 1359; in the data active = activation above about 27%;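 also: cells stimulated with NPY near EC25 plus isoproterenol at EC100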
Target sequence (P49146 whole entry, looked up): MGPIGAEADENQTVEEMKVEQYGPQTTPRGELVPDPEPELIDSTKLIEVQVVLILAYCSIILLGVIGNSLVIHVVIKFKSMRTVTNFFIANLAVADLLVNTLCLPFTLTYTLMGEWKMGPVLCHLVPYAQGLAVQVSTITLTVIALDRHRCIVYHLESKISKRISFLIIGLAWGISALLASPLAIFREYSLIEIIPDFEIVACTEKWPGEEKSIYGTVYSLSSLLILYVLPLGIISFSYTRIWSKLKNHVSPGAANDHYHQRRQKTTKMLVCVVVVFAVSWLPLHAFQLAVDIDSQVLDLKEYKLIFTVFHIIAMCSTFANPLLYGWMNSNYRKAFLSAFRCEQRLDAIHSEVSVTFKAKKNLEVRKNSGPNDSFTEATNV
NPY1 pot ag = human NPY-Y1 potentiation or agonism, primary screen; NPY-Y1 expressing cells, potentiator/agonist activation; activation, % at 3.6 µM; 0.37% of 220,000 active; in the data active = activation above about 33%, passing the limit was not always enough;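 also: cells stimulated with NPY at EC10 then isoproterenol at EC100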
NPY-Y1 antag = NPY-Y1 (human) receptor antagonism; P25929; HEK293-CNG Y1 cells, membrane potential fluorescence; NPY at EC95, then isoproterenol; inhibition, % at 3.6 µM; 1% of 200,000 active;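 active = inhibition above the campaign mean inhibition of all tested compounds plus 3 SD, cut at about 20% in these data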
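Assay system: HEK293 Y1/CNG channel cell line; Doses: single compound dose of 3.6 µM, 0.4% DMSO; Timing: dye 3 h, compound 60 min room temperature, stimulation 45 min; Technique: Membrane-potential fluorescent dye readout; Measure: % inhibition of NPY effect.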
NPY-Y2 antag = antagonists of human neuropeptide Y receptor Y2; P49146; inhibition, % at 2.7 µM; 0.99% of 140,000 active; NPY-Y2 expressing cells, antagonist mode; AID 793; in the data active = inhibition above about 17%
NPY-Y1 antag ct = human NPY-Y1 antagonism in NPY-Y2 counter-screen | shares compounds with NPY-Y2 antag | cell-based NPY-Y1 antagonism counterscreen | inhibition, % at 3.6 µM | 19% of 710 active | AID 1256; in the data active = inhibition above about 20%;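 also: cells challenged with NPY then isoproterenol with cAMP sensed through a CNG channel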
NPY-Y2 ant conf = confirmation of human neuropeptide Y receptor Y2 antagonists; shares compounds with NPY-Y2 antag; HEK293 NPY-Y2 CNG channel, membrane potential fluorescence; inhibition, % at 2.8 µM; 32% of 710 active; AID 1257;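 active = mean inhibition of triplicate wells above the hit cutoff set in the primary screen, cut at about 17% in these data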
Hits are given with their value; 0 = inactive; - = no result given.

SMILES | NPY2 pot ag | NPY1 pot ag | NPY-Y1 antag | NPY-Y2 antag | NPY-Y1 antag ct | NPY-Y2 ant conf
CN(CCO)c1cc(NCCCN2CCC(Cc3ccccc3)CC2)c2nonc2c1[N+](=O)[O-] | 29 | 51 | 0 | - | - | -
CC1(C)CC[C@]2(C(=O)O)CC[C@]3(C)C(=CCC4[C@@]5(C)CC[C@H](O)C(C)(C)C5CC[C@]43C)C2C1 (some centres not stated) | 0 | 0 | 0 | 0 | - | -
CCOc1ccc2[nH]c(=O)c(C(c3nnnn3Cc3ccco3)N3CCCC(C)C3)cc2c1 (configuration not stated) | 0 | 0 | 0 | 17.7 | 0 | 0
Cc1cc(C)c2sc(N(CCN(C)C)C(=O)c3c(F)cccc3F)nc2c1 | 0 | 0 | 0 | - | - | -
Cc1cc2c(C)nc(-c3ccccc3)nc2o1 | 0 | 0 | 0 | 0 | - | -
CCNC(=O)NC(=O)C(C)Oc1ccc(Br)cc1Br (configuration not stated) | 0 | 0 | 0 | - | - | -
CC1CCC(C(C)C)C(OCC(O)CN2CCN(Cc3ccccc3)CC2)C1 (configuration not stated) | 0 | 0 | 0 | 0 | - | -
Cc1nc2c3ccccc3nc(SCC(=O)c3ccc(Cl)cc3)n2n1 | 0 | 0 | 0 | 27.2 | 21.4 | 0
CNS(=O)(=O)c1ccc(NC(=O)c2ccccn2)cc1 | 0 | 0 | 0 | 0 | - | -
N#Cc1nc(-c2cccs2)oc1N1CCN(c2ccccc2)CC1 | 0 | 0 | 0 | 18.0 | 0 | 0
COc1ccc(-c2nnc(SC(C)C(=O)NCc3ccc4c(c3)OCO4)n2Cc2ccco2)cc1 (configuration not stated) | 0 | 0 | 37.5 | 51.0 | - | -
CCOc1ccc(C(=O)Nc2cc(C)on2)cc1OCC | 0 | 0 | 0 | 0 | - | -
c1csc(COc2ccccc2CNC2CCCCC2)c1 | 0 | 0 | 23.5 | 31.4 | - | -
CC(CCc1ccccc1)NCC(O)c1ccc(O)c(C(N)=O)c1 (configuration not stated) | 103 | 116 | 0 | 0 | - | -
CN1C(=O)NC2(O)C(=O)c3ccccc3C12O (configuration not stated) | 0 | 0 | 0 | 18.9 | 0 | 0
CCCCCCNC(=O)c1cc(-c2ccco2)nc2ccccc12 | 0 | 0 | 57.1 | 66.0 | - | -
COc1ccc2cc3cc(C(=O)Nc4ccccc4N4CCN(C)CC4)oc3nc2c1 | 0 | 0 | 0 | 17.7 | 0 | 0
N=c1n(CCN2CCOCC2)c2ccccc2n1CC(O)COc1ccccc1 (configuration not stated) | 0 | 0 | 0 | 0 | - | -
N#Cc1nc(COc2ccc(Cl)cc2)oc1N1CCCCCC1 | 0 | 0 | 0 | 17.2 | 0 | 17.7
Cc1ccc(NC(=O)CCn2cc(C(F)(F)F)ccc2=O)cc1 | 0 | 0 | - | - | - | -
O=C(CSc1nc2ccccc2s1)NCCOc1ccccc1 | 0 | 0 | 0 | 0 | - | -
Cn1nc(C(F)(F)F)c(-c2cccc(C(F)(F)F)c2)c1NC(=O)c1ccco1 | 0 | 0 | - | - | - | -
Cc1cc2nc(SCCOC(=O)Nc3cccc(Cl)c3)nc(C)c2cc1C | 0 | 0 | 0 | 0 | - | -
CCOc1ccc(-n2c(SCc3nc(-c4cccs4)no3)nnc2-c2ccncc2)cc1 | 0 | 0 | 0 | 18 | 0 | 0
Cc1cc(Cl)ccc1OCCCC(=O)N1CCCc2ccccc21 | 0 | 0 | 0 | 26.6 | 22.6 | 39.7
SMILES | NPY2 pot ag | NPY1 pot ag | NPY-Y1 antag | NPY-Y2 antag | NPY-Y1 antag ct | NPY-Y2 ant conf
CC(NC(=O)c1cc(-c2ccc3c(c2)OCO3)nc2ccccc12)C(C)(C)C (configuration not stated) | 0 | 0 | 147 | 151 | - | -
O=C1c2cccc3c(N4CCCCC4)ccc(c23)C(=O)N1c1ccccc1O | 0 | 0 | 0 | - | - | -
CCOc1nc(SCCOc2ccc(Cl)cc2Cl)nc(N(C)C)n1 | 0 | 0 | 0 | 19.8 | 0 | 44.0
COc1ccc(C(NC(=O)c2c(F)c(F)c(F)c(F)c2F)c2ccccc2)cc1 (configuration not stated) | 35 | 63 | 0 | 0 | - | -
CC(OC(=O)c1ccc2c(c1)C(=O)N(Cc1ccncc1)C2=O)C(=O)Nc1cccc(Cl)c1Cl (configuration not stated) | 103.0 | 113.6 | 0 | 0 | - | -
CCOC(=O)c1ccc(Oc2cc(C)nc(Cl)n2)cc1 | 0 | 0 | - | - | - | -
Cc1cccc(NC(=S)N(CCN(C)C)Cc2cc3cccc(C)c3[nH]c2=O)c1 | 0 | 0 | 0 | 0 | - | -
COc1ccc(-c2cc3cc(OC)c(OC)cc3c(C)n2)cc1 | 0 | 0 | - | - | - | -
Clc1ccc(CSc2nnc(-c3cccnc3)o2)cc1 | 0 | 0 | 0 | 0 | - | -
Cc1ccccc1NC(=O)Cn1nnc2c(cnn2-c2ccc(F)cc2)c1=O | 0 | 0 | 0 | 24.3 | 0 | 0
COCC[N+]1(C)CCCCC1 | 0 | 0 | 0 | - | - | -
COc1ccc(CNC(=O)C2CC(c3cccc(OC)c3)=NO2)cc1 (configuration not stated) | 0 | 0 | 0 | 0 | - | -
Cc1ccc(OCCCCN(C)Cc2ccccc2)c(Br)c1 | 0 | 0 | 0 | 17.8 | 0 | 18.4
COc1ccc(CN2CCNC(=O)C2CC(=O)NC2Cc3ccccc3C2)c(OC)c1 (configuration not stated) | 0 | 0 | 0 | - | - | -
CC1CCCc2sc3nc(NCc4ccco4)n4ncnc4c3c21 (configuration not stated) | 0 | 0 | 39 | 28 | - | -
COc1ccc(C(=O)NCCCc2nc3ccccc3n2Cc2cc(C)ccc2C)cc1OC | 0 | 0 | 0 | 0 | - | -
CCCC1=C(C(=O)OCC)C(c2ccc(N(C)C)cc2)n2ncnc2N1 (configuration not stated) | 0 | 0 | 0 | 0 | - | -
Cc1cccc(Nc2nc(-c3ccc4c(c3)OCCO4)cs2)c1 | 0 | 0 | 0 | 0 | - | -
OCCC1CN(Cc2cccn2-c2ccccn2)CCN1C1CCCC1 (configuration not stated) | 0 | 0 | 0 | - | - | -
COc1ccccc1NC1C=CS(=O)(=O)C1 (configuration not stated) | 0 | 0 | 0 | 0 | - | -
N#Cc1nc(COc2cccc(Cl)c2)oc1N1CCN(c2ccccc2)CC1 | 0 | 0 | 0 | 25.1 | 0 | 19.8
CCOC(=O)/C=C1\NC(C)(C)Cc2cc(OC)c(OC)cc21 | 0 | 0 | 0 | 0 | - | -
O=C(NC1CCCC1)C(c1ccsc1)N(CCc1ccccc1)C(=O)Cc1cccs1 (configuration not stated) | 0 | 0 | 0 | 34.2 | 20.9 | 0
Cc1nc(C(=O)Nc2cc(Cl)ccc2Cl)nn1-c1cc(OC(C)C)c(Cl)cc1Cl | 0 | 0 | 0 | 0 | - | -
O=C(Nc1ccc2c(c1)OCO2)c1nn(-c2ccccc2)c(=O)c2ccccc12 | 0 | 0 | 0 | 17.2 | 0 | 0
SMILES | NPY2 pot ag | NPY1 pot ag | NPY-Y1 antag | NPY-Y2 antag | NPY-Y1 antag ct | NPY-Y2 ant conf
COc1ccc(CCNC(=O)CCSc2nc(-c3ccco3)cc(C(F)(F)F)n2)cc1OC | 0 | 0 | 0 | 0 | - | -
CCc1nc2ccccc2c(C(=O)OCc2nnc(-c3ccccc3)o2)c1C | 0 | 0 | 0 | 18.1 | 26.2 | 24.6
CN(C)S(=O)(=O)c1cccc(NC(=O)c2ccncc2)c1 | 0 | 0 | 0 | 0 | - | -
Cc1ccc(NC(=O)c2cc(N(C)C)ccc2[P+](=O)O)cc1 | 0 | 0 | 0 | 20.6 | 0 | 0
COC(=O)CN1C(c2cccc(Cl)c2)=Nc2ccc(Cl)cc2C1c1ccccc1 (configuration not stated) | 0 | 0 | 38.7 | 27.6 | - | -
O=[N+]([O-])c1ccc(-c2csc3[n+]2CCS3)cc1 | 0 | 0 | 0 | 23 | 0 | 0
COc1ccccc1/C(C)=N/NC(=S)NCc1ccccc1 | 0 | 0 | 0 | - | - | -
CCCCn1c(=N)n(CC(O)COc2ccccc2)c2ccccc21 (configuration not stated) | 0 | 0 | 34.5 | 26.3 | - | -
